Experimental data reported in ChEMBL document CHEMBL1123535, “Thiol addition to quinones: model reactions for the inactivation of thymidylate synthase by 5-p-benzoquinonyl-2'-deoxyuridine 5'-phosphate” (J Med Chem, 1986).
Values belong to the molecule of their own block, whether it stands above or below them.

Columns and labels:
Thymidylate synthase [1] = target: T1, Thymidylate synthase (Homo sapiens, UniProt P04818); assay: Binding affinity against thymidylate synthase
Method in brief: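 Thymidylate synthase was inactivated at pH 6.8 and 30 °C, and time-dependent loss of activity was followed. Observed inactivation rate constants, including runs with substrate present (substrate protection), were fitted to 1/kobsd = [Ki[S]/(Km[I]) + Ki/kinact](1/[I]) + 1/kinact to give Ki and kinact. The second-order constant was taken as kinact/Ki.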
Target sequence in this assay (P04818 whole entry): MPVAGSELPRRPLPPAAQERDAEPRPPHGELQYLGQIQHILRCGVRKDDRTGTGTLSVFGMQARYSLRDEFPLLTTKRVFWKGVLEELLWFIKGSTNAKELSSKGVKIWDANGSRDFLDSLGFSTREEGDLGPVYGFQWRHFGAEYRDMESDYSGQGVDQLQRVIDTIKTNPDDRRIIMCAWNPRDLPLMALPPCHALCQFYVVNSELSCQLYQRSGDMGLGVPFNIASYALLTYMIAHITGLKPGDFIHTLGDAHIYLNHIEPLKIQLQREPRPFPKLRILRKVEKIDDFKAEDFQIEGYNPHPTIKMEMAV

Thymidylate synthase [2] = target: T1, Thymidylate synthase
Target sequence in this assay (P04818 2-313 limits assumed): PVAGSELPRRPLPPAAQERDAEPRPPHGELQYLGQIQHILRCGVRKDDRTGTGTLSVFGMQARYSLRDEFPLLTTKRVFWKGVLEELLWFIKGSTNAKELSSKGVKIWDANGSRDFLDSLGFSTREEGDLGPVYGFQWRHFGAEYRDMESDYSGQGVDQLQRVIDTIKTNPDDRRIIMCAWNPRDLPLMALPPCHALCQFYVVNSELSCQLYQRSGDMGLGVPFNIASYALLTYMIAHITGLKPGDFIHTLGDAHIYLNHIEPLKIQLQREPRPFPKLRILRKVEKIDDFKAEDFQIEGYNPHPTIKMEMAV

Thymidylate synthase [3] = target: T1, Thymidylate synthase; assay: The rate constant in Acetonitrile and buffered aqueous acetonitrile solution, at 30 degrees C and pH 6.8
Target sequence in this assay (P04818 2-313 limits assumed): as above

Thymidylate synthase [4] = target: T1, Thymidylate synthase; assay: The rate constant in 70% ethanol
Target sequence in this assay (P04818 2-313 limits assumed): as above

Thymidylate synthase [5] = target: T1, Thymidylate synthase; assay: The rate constant in Acetonitrile and buffered aqueous acetonitrile solution, at 25 degrees Celsius and pH 7.4
Target sequence in this assay (P04818 2-313 limits assumed): as above

Thymidylate synthase [6] = target: T1, Thymidylate synthase; assay: The rate constant in 75% aqueous Acetonitrile […] as reagent
Target sequence in this assay (P04818 2-313 limits assumed): as above

Thymidylate synthase [7] = target: T1, Thymidylate synthase; assay: The rate constant in 75% aqueous Acetonotrileas methyl mercaptoacetate as reagent
Target sequence in this assay (P04818 2-313 limits assumed): as above

Thymidylate synthase [8] = target: T1, Thymidylate synthase; assay: The rate constant in Acetonitrile and buffered aqueous acetonitrile solution, at 30 degrees Celsius and pH 8.1
Thymidylate synthase [9] = target: T1, Thymidylate synthase; assay: The observed rate constant with methyl mercaptoacetate in Acetonitrile and buffered aqueous acetonitrile solution at 1.4 x 10e-4 M concentration of 0.0020
Method in brief: (§1)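 Quinone nucleoside reacted with excess methyl mercaptoacetate in deoxygenated acetonitrile at […]. Water content was varied by adding known amounts of water to acetonitrile dried over 3-Å sieves. Initial quinone was 7.4×10^-5 to 1.6×10^-4 M, and thiol was varied. Pseudo-first-order kobsd was measured, and k2 came from log kobsd = log k2 + n log[thiol].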

Thymidylate synthase [10] = target: T1, Thymidylate synthase; assay: The observed rate constant with methyl mercaptoacetate in Acetonitrile and buffered aqueous acetonitrile solution at 9.7 x 10e-5 M concentration of 0.0096 M; method in brief: as §1
Thymidylate synthase [11] = target: T1, Thymidylate synthase; assay: The observed rate constant with methyl mercaptoacetate in Acetonitrile and buffered aqueous acetonitrile solution at 9.7 x 10e-5 M concentration of 0.0029 M; method in brief: as §1
Thymidylate synthase [12] = target: T1, Thymidylate synthase; assay: The observed rate constant with methyl mercaptoacetate in Acetonitrile and buffered aqueous acetonitrile solution at 7.4 x 10e-5 M concentration of 0.00098 M; method in brief: as §1
Thymidylate synthase [13] = target: T1, Thymidylate synthase; assay: The observed rate constant with methyl mercaptoacetate in Acetonitrile and buffered aqueous acetonitrile solution at 1.6 x 10e-4 M concentration of 0.0015 M; method in brief: as §1
Thymidylate synthase [14] = target: T1, Thymidylate synthase; assay: The observed rate constant with methyl mercaptoacetate in Acetonitrile and buffered aqueous acetonitrile solution at 9.7 x 10e-5 M concentration of 0.0048 M; method in brief: as §1
Thymidylate synthase [15] = target: T1, Thymidylate synthase; assay: The rate constant with methyl mercaptoacetate in Acetonitrile and buffered aqueous acetonitrile solution at concentration of 0.0077 M; method in brief: as §1
Thymidylate synthase [16] = target: T1, Thymidylate synthase; assay: The rate constant with methyl mercaptoacetate in Acetonitrile and buffered aqueous acetonitrile solution at concentration of 0.0039 M; method in brief: as §1
Thymidylate synthase [17] = target: T1, Thymidylate synthase; assay: The observed rate constant with methyl mercaptoacetate in Acetonitrile and buffered aqueous acetonitrile solution at 1.6 x 10e-4 M concentration of 0.0026 M; method in brief: as §1
Thymidylate synthase [18] = target: T1, Thymidylate synthase; assay: The observed rate constant with methyl mercaptoacetate in Acetonitrile and buffered aqueous acetonitrile solution at 1.4 x 10e-4 M concentration of 0.0077; method in brief: as §1
Thymidylate synthase [19] = target: T1, Thymidylate synthase; assay: The observed rate constant with methyl mercaptoacetate in Acetonitrile and buffered aqueous acetonitrile solution at 1.6 x 10e-4 M concentration of 0.0061 M; method in brief: as §1
Thymidylate synthase [20] = target: T1, Thymidylate synthase; assay: The observed rate constant with methyl mercaptoacetate in Acetonitrile and buffered aqueous acetonitrile solution at 1.6 x 10e-4 M concentration of 0.012 M; method in brief: as §1
Thymidylate synthase [21] = target: T1, Thymidylate synthase; assay: The rate constant with methyl mercaptoacetate in Acetonitrile and buffered aqueous acetonitrile solution at concentration of 0.00096 M; method in brief: as §1
Thymidylate synthase [22] = target: T1, Thymidylate synthase; assay: The observed rate constant with methyl mercaptoacetate in Acetonitrile and buffered aqueous acetonitrile solution at 7.4 x 10e-5 M concentration of 0.0039 M; method in brief: as §1
Thymidylate synthase [23] = target: T1, Thymidylate synthase; assay: The observed rate constant with methyl mercaptoacetate in Acetonitrile and buffered aqueous acetonitrile solution at 1.6 x 10e-4 M concentration of 0.0036 M; method in brief: as §1
Thymidylate synthase [24] = target: T1, Thymidylate synthase; assay: The observed rate constant with methyl mercaptoacetate in Acetonitrile and buffered aqueous acetonitrile solution at 9.7 x 10e-5 M concentration of 0.00096 M; method in brief: as §1
Thymidylate synthase [25] = target: T1, Thymidylate synthase; assay: The observed rate constant with methyl mercaptoacetate in Acetonitrile and buffered aqueous acetonitrile solution at 7.4 x 10e-5 M concentration of 0.0019 M; method in brief: as §1
Thymidylate synthase [26] = target: T1, Thymidylate synthase; assay: The observed rate constant with methyl mercaptoacetate in Acetonitrile and buffered aqueous acetonitrile solution at 1.4 x 10e-4 M concentration of 0.0039; method in brief: as §1
Thymidylate synthase [27] = target: T1, Thymidylate synthase; assay: The rate constant with methyl mercaptoacetate in Acetonitrile and buffered aqueous acetonitrile solution at concentration of 0.012 M; method in brief: as §1

SMILES: CC1=CC(=O)c2ccccc2C1=O
- k2 (Thymidylate synthase [4]): 0.14 M⁻¹ s⁻¹

SMILES: CC1C=CC(=O)O1 (centres undefined)
- k2 (Thymidylate synthase [5]): 0.037 M⁻¹ s⁻¹

SMILES: O=C1C=CC(=O)C(c2cn([C@H]3C[C@H](O)[C@@H](CO)O3)c(=O)[nH]c2=O)=C1
- k2 (Thymidylate synthase [6]): 5 M⁻¹ s⁻¹
- k2 (Thymidylate synthase [7]): > 1000 M⁻¹ s⁻¹

SMILES: C=CC(=O)OC
- k2 (Thymidylate synthase [8]): 0.11 M⁻¹ s⁻¹

Results, then the molecule that gave them:

- Ki (Thymidylate synthase [1]): 2000 nM
- k cat (Thymidylate synthase [2]): 0.065 s⁻¹
- k2 (Thymidylate synthase [3]): 32000 M⁻¹ s⁻¹
SMILES: O=C1C=CC(=O)C(c2cn([C@H]3C[C@H](O)[C@@H](COP(=O)(O)O)O3)c(=O)[nH]c2=O)=C1

- k2 (Thymidylate synthase [3]): > 760000 M⁻¹ s⁻¹
SMILES: O=c1ccn([C@H]2C[C@H](O)[C@@H](COP(=O)(O)O)O2)c(=O)[nH]1

- k2 (Thymidylate synthase [3]): 2600 M⁻¹ s⁻¹
SMILES: O=C1C=CC(=O)C(c2ccccc2)=C1

- k obs (Thymidylate synthase [9]): 0.00434 s⁻¹
- k obs (Thymidylate synthase [10]): 0.00501 s⁻¹
- k obs (Thymidylate synthase [11]): 0.00154 s⁻¹
- k obs (Thymidylate synthase [12]): 0.00384 s⁻¹
- k obs (Thymidylate synthase [13]): 0.00184 s⁻¹
- k obs (Thymidylate synthase [14]): 0.0025 s⁻¹
- k2 (Thymidylate synthase [15]): 2.3 M⁻¹ s⁻¹
- k2 (Thymidylate synthase [16]): 4.7 M⁻¹ s⁻¹
- k obs (Thymidylate synthase [17]): 0.00334 s⁻¹
- k obs (Thymidylate synthase [18]): 0.0167 s⁻¹
- k obs (Thymidylate synthase [19]): 0.00952 s⁻¹
- k obs (Thymidylate synthase [20]): 0.0197 s⁻¹
- k2 (Thymidylate synthase [21]): 0.53 M⁻¹ s⁻¹
- k obs (Thymidylate synthase [22]): 0.0184 s⁻¹
- k obs (Thymidylate synthase [23]): 0.00518 s⁻¹
- k obs (Thymidylate synthase [24]): 0.000434 s⁻¹
- k obs (Thymidylate synthase [25]): 0.00919 s⁻¹
- k obs (Thymidylate synthase [26]): 0.00969 s⁻¹
- k2 (Thymidylate synthase [27]): 1.7 M⁻¹ s⁻¹
SMILES: CC(=O)OC[C@H]1O[C@@H](n2cc(C3=CC(=O)C=CC3=O)c(=O)[nH]c2=O)C[C@@H]1OC(C)=O
